Source: ChEMBL document CHEMBL1828627, “High-throughput-screening-based identification and structure-activity relationship characterization defined (S)-2-(1-aminoisobutyl)-1-(3-chlorobenzyl)benzimidazole as a highly antimycotic agent nontoxic to cell lines” (J Med Chem, 2011)
Active and inactive are the calls of the source.

Experiments:
[1] = test system: Candida albicans; experiment: Antifungal activity against Candida albicans SC5314 infected in HeLa cells after 5 days by fluorescein diacetate assay; assay type: functional, organism-based
Outline: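 HeLa cells co-incubated with C. albicans and compound for 5 days. Dose–response from resynthesized compounds. Host-cell viability checked microscopically at 18 h, then quantified at day 5 by fluorescein diacetate conversion to a fluorophore by live cells. Wells also inspected visually for yeast growth. Controls: untreated uninfected HeLa (~100%) and untreated infected HeLa (~0%). IC50 derived from infected cells; CC50 as half-maximal cytotoxic concentration.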

[2] = test system: Candida albicans; experiment: Antifungal activity against Candida albicans SC5314 infected in HeLa cells at 20 uM after 5 days by fluorescein diacetate assay; assay type: functional, organism-based
Outline: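 Primary HTS: HeLa cells co-incubated with C. albicans plus a single compound at ~20 μM for 5 days. Viability checked microscopically at 18 h and quantified at day 5 by fluorescein diacetate fluorescence. Wells also scanned visually for yeast growth. Hit criterion: >40% signal relative to the uninfected untreated HeLa (~100%) and infected untreated HeLa (~0%) controls.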

[3] = Cytotoxicity against human HeLa cells assessed as cell viability after 5 days by fluorescein diacetate assay; assay type: cell-based
[4] = Selectivity index of CC50 for human HeLa cells to IC50 for Candida albicans SC5314 infected in HeLa cells
Outline: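 Selectivity index calculated as CC50/IC50. CC50 is the half-maximal cytotoxic concentration in HeLa cells; IC50 is the half-maximal antimycotic concentration in the C. albicans–infected HeLa assay. Both come from 5-day fluorescein diacetate viability readouts.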

[5] = Candida albicans, SC5314, HeLa, 120 h, read-out: IC50

| SMILES | inhibition [2] | also measured |
| --- | --- | --- |
| CC(C)[C@@H](N)c1nc2ccccc2n1Cc1cccc(Cl)c1 |  | IC50 ([1]; hela): Not Active |
| COc1cccc(Cn2c([C@@H](N)C(C)C)nc3cc(Cl)c(Cl)cc32)c1 | inactive |  |
| CCC(C)[C@H](N)c1nc2cc(Cl)c(Cl)cc2n1Cc1cccc(F)c1 (stereo partly specified) | inactive |  |
| Cc1cccc(Cn2c([C@H](C)N)nc3cc(C(F)(F)F)ccc32)c1 | inactive |  |
| CC(C)C[C@H](N)c1nc2cc(C(F)(F)F)ccc2n1Cc1cccc(F)c1 | inactive |  |
| CC(C)C[C@H](N)c1nc2ccccc2n1Cc1ccc(Cl)cc1 | inactive | CC50 at 120 h [3]: 36 µM; IC50 [1, 5]: 4 µM; Ratio CC50/IC50 [4]: 9 |
| C[C@H](N)c1nc2ccccc2n1Cc1cccc(F)c1 | inactive |  |
| C[C@H](N)c1nc2ccccc2n1Cc1ccc(Cl)cc1 | inactive |  |
| CCC[C@H](N)c1nc2cc(Cl)c(Cl)cc2n1Cc1cccc(OC)c1 | inactive |  |
| COc1cccc(Cn2c([C@@H](N)CC(C)C)nc3cc(Cl)c(Cl)cc32)c1 | inactive |  |
| CCC(C)[C@H](N)c1nc2ccccc2n1Cc1cccc(F)c1 (stereo partly specified) | inactive |  |
| CCC(C)[C@H](N)c1nc2cc(Cl)c(Cl)cc2n1Cc1cccc(OC)c1 (stereo partly specified) | inactive |  |
| COc1cccc(Cn2c([C@H](C)N)nc3cc(Cl)c(Cl)cc32)c1 | inactive |  |
| CCC(C)[C@H](N)c1nc2ccccc2n1Cc1cccc(Cl)c1 (stereo partly specified) | inactive |  |
| Cc1cccc(Cn2c(C(C)(C)N)nc3ccccc32)c1 | inactive |  |
| Cc1cccc(Cn2c(C(C)(C)N)nc3cc(C(F)(F)F)ccc32)c1 | inactive |  |
| CC(C)(N)c1nc2cc(Cl)c(Cl)cc2n1Cc1cccc(F)c1 | inactive |  |
| Cc1cccc(Cn2c([C@@H](N)CC(C)C)nc3ccccc32)c1 | inactive |  |
| COc1cccc(Cn2c([C@@H](N)CC(C)C)nc3ccccc32)c1 | inactive |  |
| CCC(C)[C@H](N)c1nc2cc(Cl)c(Cl)cc2n1Cc1ccc(Cl)cc1 (stereo partly specified) | inactive |  |
| COc1cccc(Cn2c([C@@H](N)C(C)C)nc3cc(C(F)(F)F)ccc32)c1 | inactive |  |
| CCC(C)[C@H](N)c1nc2cc(Cl)c(Cl)cc2n1Cc1cccc(Cl)c1 (stereo partly specified) | inactive |  |

| SMILES | inhibition [2] | also measured |
| --- | --- | --- |
| CCC[C@H](N)c1nc2ccccc2n1Cc1cccc(C)c1 | inactive | CC50 at 120 h [3]: 30 µM; IC50 [1, 5]: 2 µM; Ratio CC50/IC50 [4]: 15 |
| CCC[C@H](N)c1nc2cc(C(F)(F)F)ccc2n1Cc1cccc(OC)c1 | inactive |  |
| COc1cccc(Cn2c([C@@H](N)CC(C)C)nc3cc(C(F)(F)F)ccc32)c1 | inactive |  |
| CCC[C@H](N)c1nc2ccccc2n1Cc1cccc(OC)c1 | inactive |  |
| CC(C)C[C@H](N)c1nc2ccccc2n1Cc1cccc(F)c1 | inactive |  |
| CC(C)C[C@H](N)c1nc2ccccc2n1Cc1cccc(Cl)c1 | inactive |  |
| CC(C)[C@H](N)c1nc2cc(C(F)(F)F)ccc2n1Cc1cccc(F)c1 | inactive |  |
| C[C@@H]1[C@H](O)[C@@H](C)/C=C/C=C/C=C/C=C/C=C/C=C/C=C/[C@H](O[C@@H]2O[C@H](C)[C@@H](O)[C@H](N)[C@@H]2O)C[C@@H]2O[C@](O)(C[C@@H](O)C[C@@H](O)[C@H](O)CC[C@@H](O)C[C@@H](O)CC(=O)O[C@H]1C)C[C@H](O)[C@H]2C(=O)O [AMPHOTERICIN B] |  | IC50 [1, 5]: 0.5 µM |
| CC(C)C[C@H](N)c1nc2cc(C(F)(F)F)ccc2n1Cc1ccc(Cl)cc1 | inactive |  |
| C[C@H](N)c1nc2cc(C(F)(F)F)ccc2n1Cc1cccc(F)c1 | inactive |  |
| C[C@H](N)c1nc2cc(Cl)c(Cl)cc2n1Cc1ccc(Cl)cc1 | inactive |  |
| COc1cccc(Cn2c([C@H](C)N)nc3ccccc32)c1 | inactive |  |
| CCC(C)[C@H](N)c1nc2ccccc2n1Cc1cccc(C)c1 (stereo partly specified) | inactive |  |
| CCC[C@H](N)c1nc2cc(C(F)(F)F)ccc2n1Cc1cccc(Cl)c1 | inactive |  |
| CCC[C@H](N)c1nc2ccccc2n1Cc1cccc(F)c1 | inactive |  |
| CC(C)(N)c1nc2ccccc2n1Cc1cccc(Cl)c1 | inactive |  |
| CC(C)C[C@H](N)c1nc2cc(Cl)c(Cl)cc2n1Cc1ccc(Cl)cc1 | inactive |  |
| CCC(C)[C@H](N)c1nc2cc(C(F)(F)F)ccc2n1Cc1cccc(C)c1 (stereo partly specified) | inactive |  |
| Cc1cccc(Cn2c([C@@H](N)CC(C)C)nc3cc(C(F)(F)F)ccc32)c1 | inactive |  |
| CCC[C@H](N)c1nc2cc(C(F)(F)F)ccc2n1Cc1cccc(F)c1 | inactive |  |
| Cc1cccc(Cn2c([C@@H](N)C(C)C)nc3cc(Cl)c(Cl)cc32)c1 | inactive |  |
| CC(C)[C@H](N)c1nc2cc(Cl)c(Cl)cc2n1Cc1cccc(F)c1 | inactive |  |

| SMILES | inhibition [2] | also measured |
| --- | --- | --- |
| COc1cccc(Cn2c(C(C)(C)N)nc3cc(Cl)c(Cl)cc32)c1 | inactive |  |
| C[C@H](N)c1nc2cc(C(F)(F)F)ccc2n1Cc1ccc(Cl)cc1 | inactive |  |
| CC(C)(N)c1nc2cc(C(F)(F)F)ccc2n1Cc1ccc(Cl)cc1 | inactive |  |
| COc1cccc(Cn2c([C@@H](N)C(C)C)nc3ccccc32)c1 | inactive |  |
| CC(=O)N[C@H](c1nc2ccccc2n1Cc1cccc(Cl)c1)C(C)C |  | IC50 ([1]; hela): Not Active |
| Cc1cccc(Cn2c(C(C)(C)N)nc3cc(Cl)c(Cl)cc32)c1 | inactive |  |
| C[C@H](N)c1nc2cc(C(F)(F)F)ccc2n1Cc1cccc(Cl)c1 | inactive |  |
| CC(C)(N)c1nc2cc(Cl)c(Cl)cc2n1Cc1cccc(Cl)c1 | inactive |  |
| CCC[C@H](N)c1nc2cc(Cl)c(Cl)cc2n1Cc1cccc(C)c1 | inactive |  |
| CCC[C@H](N)c1nc2cc(C(F)(F)F)ccc2n1Cc1cccc(C)c1 | inactive |  |
| CCC[C@H](N)c1nc2ccccc2n1Cc1ccc(Cl)cc1 | inactive | CC50 at 120 h [3]: 28 µM; IC50 [1, 5]: 2 µM; Ratio CC50/IC50 [4]: 14 |
| CC(C)C[C@H](N)c1nc2cc(C(F)(F)F)ccc2n1Cc1cccc(Cl)c1 | inactive |  |
| CC(C)(N)c1nc2cc(C(F)(F)F)ccc2n1Cc1cccc(Cl)c1 | inactive |  |
| COc1cccc(Cn2c(C(C)(C)N)nc3ccccc32)c1 | inactive |  |
| CC(C)(N)c1nc2cc(Cl)c(Cl)cc2n1Cc1ccc(Cl)cc1 | inactive |  |
| CC(C)[C@H](N)c1nc2cc(C(F)(F)F)ccc2n1Cc1cccc(Cl)c1 | inactive |  |
| CC(C)C[C@H](N)c1nc2cc(Cl)c(Cl)cc2n1Cc1cccc(Cl)c1 | inactive |  |
| CCC(C)[C@H](N)c1nc2cc(C(F)(F)F)ccc2n1Cc1cccc(F)c1 (stereo partly specified) | inactive |  |
| CC(C)[C@H](N)c1nc2ccccc2n1Cc1ccc(Cl)cc1 | inactive |  |
| CCC(C)[C@H](N)c1nc2cc(C(F)(F)F)ccc2n1Cc1cccc(OC)c1 (stereo partly specified) | inactive |  |
| CCC[C@H](N)c1nc2cc(C(F)(F)F)ccc2n1Cc1ccc(Cl)cc1 | inactive |  |
| CCC(C)[C@H](N)c1nc2cc(Cl)c(Cl)cc2n1Cc1cccc(C)c1 (stereo partly specified) | inactive |  |

| SMILES | inhibition [2] | also measured |
| --- | --- | --- |
| CC(C)[C@H](N)c1nc2cc(Cl)c(Cl)cc2n1Cc1ccc(Cl)cc1 | inactive |  |
| COc1cccc(Cn2c(C(C)(C)N)nc3cc(C(F)(F)F)ccc32)c1 | inactive |  |
| CC(C)(N)c1nc2ccccc2n1Cc1cccc(F)c1 | inactive |  |
| CCC[C@H](N)c1nc2cc(Cl)c(Cl)cc2n1Cc1cccc(Cl)c1 | inactive |  |
| CCC(C)[C@H](N)c1nc2ccccc2n1Cc1cccc(OC)c1 (stereo partly specified) | inactive |  |
| CC(C)C[C@H](N)c1nc2cc(Cl)c(Cl)cc2n1Cc1cccc(F)c1 | inactive |  |
| CCC(C)[C@H](N)c1nc2cc(C(F)(F)F)ccc2n1Cc1ccc(Cl)cc1 (stereo partly specified) | inactive |  |
| C[C@H](N)c1nc2cc(Cl)c(Cl)cc2n1Cc1cccc(Cl)c1 | inactive |  |
| CC(C)(N)c1nc2cc(C(F)(F)F)ccc2n1Cc1cccc(F)c1 | inactive |  |
| CC(C)[C@H](N)c1nc2cc(Cl)c(Cl)cc2n1Cc1cccc(Cl)c1 | inactive |  |
| CCC(C)[C@H](N)c1nc2cc(C(F)(F)F)ccc2n1Cc1cccc(Cl)c1 (stereo partly specified) | inactive |  |
| Cc1cccc(Cn2c([C@@H](N)CC(C)C)nc3cc(Cl)c(Cl)cc32)c1 | inactive |  |
| CCC(C)[C@H](N)c1nc2ccccc2n1Cc1ccc(Cl)cc1 (stereo partly specified) | inactive |  |
| C[C@H](N)c1nc2cc(Cl)c(Cl)cc2n1Cc1cccc(F)c1 | inactive |  |
| Cc1cccc(Cn2c([C@@H](N)C(C)C)nc3cc(C(F)(F)F)ccc32)c1 | inactive |  |
| CCC[C@H](N)c1nc2cc(Cl)c(Cl)cc2n1Cc1ccc(Cl)cc1 | inactive |  |
| CCC[C@H](N)c1nc2cc(Cl)c(Cl)cc2n1Cc1cccc(F)c1 | inactive |  |
| COc1cccc(Cn2c([C@H](C)N)nc3cc(C(F)(F)F)ccc32)c1 | inactive |  |
| CC(C)[C@H](N)c1nc2cc(C(F)(F)F)ccc2n1Cc1ccc(Cl)cc1 | inactive |  |
| CCC[C@H](N)c1nc2ccccc2n1Cc1cccc(Cl)c1 | inactive |  |
| Cc1cccc(Cn2c([C@H](C)N)nc3cc(Cl)c(Cl)cc32)c1 | inactive |  |
